Experimental data gathered from unrelated publications.
Each line is one published result; the experiments were not run side by side.
PIK3C2A: Phosphatidylinositol 4-phosphate 3-kinase C2 domain-containing subunit alpha (PIK3C2A, Homo sapiens, UniProt O00443)

Nc1ncc(-c2nc(N3CCOCC3)nc(N3CCOCC3)n2)c(C(F)F)n1 — remaining activity (cGMP-inhibited 3',5'-cyclic phosphodiesterase 3A (PDE3A, Homo sapiens, UniProt Q14432); enzyme activity, inhibitor; 10 µM): 39.1%
COc1cc(Nc2ncc(F)c(Nc3ccc4c(n3)NC(=O)C(C)(C)O4)n2)cc(OC)c1OC — inhibition (Serine/threonine-protein kinase PLK4 (PLK4, Homo sapiens, UniProt O00444); binding; 10 µM): 100%
C#Cc1n[nH]c2c(-c3cn([C@@H](C)c4ccccc4)c(=O)[nH]c3=O)cc(F)cc12 — inhibition (Mitogen-activated protein kinase 14 (MAPK14, Homo sapiens, UniProt Q16539); enzyme activity, inhibitor; 0.1 µM): 2.1%
Cc1nn(C)cc1-c1nc2c(N3CCN(Cc4ccc(Cl)cc4)CC3)c(Cl)cnc2[nH]1 — remaining binding (Cyclin-dependent kinase 14 (CDK14, Homo sapiens, UniProt O94921); binding, competition with immobilised ligand; 1 µM): 100%
CCN(CC)CCCC[C@H](NC(=O)[C@H](CC(C)C)NC(=O)[C@H](C)NC(=O)[C@H](Cc1ccccc1)NC(=O)c1ccc(C(C)(C)C)cc1)C(=O)N[C@@H](CO)C(=O)OC — ΔTm (Bromodomain-containing protein 1, bromodomain (BRD1, Homo sapiens, UniProt O95696); thermal stability, DSF; 25 µM): 0.49 °C
O=C(Nc1cccnn1)N1CCN([C@@H]2CCOc3cc(C(F)(F)F)ccc32)CC1 — inhibition (Apelin receptor (APLNR, Homo sapiens, UniProt P35414); ligand displacement; 20 µM): -1%
Cn1cc(-c2cc(F)cc(N3CCn4c(cc5c4CCCC5)C3=O)c2CO)cc(Nc2ccc(N3CCN(C4COC4)CC3)cn2)c1=O — inhibition (PIK3C2A; enzyme activity, inhibitor; 0.1 µM): -2%
C=C(C)[C@@H]1CCC(C)=C[C@H]1c1c(O)cc(CCC)cc1O — remaining activity (Polyunsaturated fatty acid lipoxygenase ALOX12 (ALOX12, Homo sapiens, UniProt P18054); enzyme activity in cells, inhibitor; PMNL; 10 µM): 110%
Cn1cc(-c2cccc(N3CCc4c(sc5c4CC(C)(C)C5)C3=O)c2CO)cc(Nc2ccncn2)c1=O — inhibition (Serine/threonine-protein kinase PAK 3 (PAK3, Homo sapiens, UniProt O75914); enzyme activity, inhibitor; 1 µM): -3%
COc1ncccc1-c1cnn2ccc(N3CCN(C(=O)OC(C)C)CC3)nc12 — remaining binding (Mitogen-activated protein kinase kinase kinase 13 (MAP3K13, Homo sapiens, UniProt O43283); binding, competition with immobilised ligand; 1 µM): 98%
C#Cc1n[nH]c2c(-c3cn(C(C)c4ccccn4)c(=O)[nH]c3=O)cc(F)cc12 (centres unmarked) — inhibition (PIK3C2A; enzyme activity, inhibitor; 1 µM): 8.9%
